From paper PMC5543573 (Current Pharmaceutical Design, 2017)
In brackets after ≈: the same amount, converted by molar mass.

Columns and labels:
MTT cytotoxicity assay = type: cell-based; details: human
Method in brief: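 Human CCD 841 CoN colon epithelial cells were grown in RPMI-1640 with 10% FBS, 1% penicillin/streptomycin, 1% L-glutamine and amphotericin B at 37 °C under 5% CO2. They were seeded at 5x10^3 cells/well, then treated 24 h later with test compound at 1.95–1000 µg/ml for 24 h. MTT solution (5 mg/mL) was added for 3 h at 37 °C, formazan dissolved in DMSO, and absorbance read at 540 nm. IC50 was obtained by regression of proliferation against concentration.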

[1] = system: Candida albicans (ATCC 24433); assay: Broth microdilution MIC90; type: cell-based; details: ATCC24433, read-out: MIC90 Ca

Row | MIC90 [1] | Structure (SMILES) | IC50 at 24 h (MTT cytotoxicity assay)
1 |  | O=C(N/N=C/c1ccc([N+](=O)[O-])o1)c1ccc(O)cc1 [Nifuroxazide] | 122 µg/mL (≈ 443 µM)
2 | 7.8 µg/mL (≈ 14.7 µM) | CC(=O)N1CCN(c2ccc(OCC3COC(Cn4ccnc4)(c4ccc(Cl)cc4Cl)O3)cc2)CC1 (centres unmarked) [Ketoconazole] | 
